Assay results of several laboratories.
Target: Mitogen-activated protein kinase 8 (MAPK8, Homo sapiens, UniProt P45983)

C#Cc1cc(-c2cc(Nc3nc(N[C@@H](C)c4ccc(F)cn4)ncc3Cl)n[nH]2)ccc1C=O
inhibition (enzyme activity; inhibitor; 0.2 µM): 9.62%

C1=C/COCc2cc(ccc2OCCN2CCCC2)Nc2nccc(n2)-c2cccc(c2)COC/1
remaining signal (cell-free assay; 0.1 µM): 12%

N#Cc1ccc(NC(=O)Nc2ccccc2)cc1
remaining binding (cell-free assay; competition with immobilised ligand; 25 µM): 78%

C[C@H]1CC[C@H](n2c3cnccc3c3cnc(Nc4ccc5c(n4)CCN(C(=O)CO)C5)nc32)CC1
remaining binding (binding; 1 µM): 7%

C=CC(=O)N1CCC([C@@H]2CCNc3c(C(N)=O)c(-c4ccc(Oc5ccccc5)cc4)nn32)CC1
inhibition (enzyme activity; inhibitor; 1 µM): 21%

C#Cc1cnc(Nc2ccnc(CO)c2)nc1Nc1ccccc1S(C)(=O)=NC#N (stereo not drawn)
remaining signal (cell-free assay; 1 µM): 54%

CCCCC(=O)Nc1ccc(-c2ccc3ncn(CCC)c(=O)c3c2)cn1
remaining binding (binding; competition with immobilised ligand; 0.5 µM): 52%

Cc1ccc(NC(=O)c2ccnc(C(F)(F)F)c2)cc1-c1cc(OCCO)nc(N2CCOCC2)c1
remaining binding (binding; 1 µM): 80%

CO[C@@H]1[C@H](N(C)C(=O)c2ccccc2)C[C@H]2O[C@]1(C)n1c3ccccc3c3c4c(c5c6ccccc6n2c5c31)C(=O)NC4
inhibition (enzyme activity; inhibitor; 1 µM): 22%
